Assay outcomes deposited in PubChem BioAssay by several laboratories.
GAA850 FXN act = increases GAA850 frataxin promoter reporter activity | HEK293 lucGAA850 FXN promoter luciferase reporter, 24 h; percent of 10 µM SAHA response | activation, % at 6 µM | 0.56% of 360,000 active;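 active = activation above the average of all compounds screened plus 3 SD, cutoff fixed separately per campaign, cut at about 7.5% in these data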;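 also: 0% = DMSO wells and 100% = 10 µM SAHA wells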
Hsp70 act = transcriptional activators of Hsp70 | activation, % at 10 µM | HeLa Hsp70 promoter luciferase reporter, luminescence; scaled: vehicle 0, proteasome-inhibitor control 100% | 0.04% of 200,000 active;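 active = activation above the mean across all tested compounds plus 3 SD, cutoff set per campaign, cut at about 5.5% in these data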;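 also: 100% = MG132 at 30 µM as the positive control and 0% = DMSO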
HIF activator = HIF pathway transcriptional activation; U2OS HRE-luciferase reporter, luminescence; normalized: DMSO 0%, desferrioxamine 100%; activation, % at 7.5 µM (by protocol); 0.32% of 300,000 active; AID 1910;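 active = mean activation of at least 10% of the iron chelator positive control signal, with at least half of replicates also reaching 10%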
H9c2 TAG inh = reduces triacylglycerol accumulation in H9c2 cells | inhibition, % at 12.5 µM | 0.66% of 230,000 active | Nile Red lipid (TAG) fluorescence; cells loaded with 200 µM oleic acid | AID 651582;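 active = pattern-corrected inhibition of lipid staining of at least 50% with the nuclear-stain viability signal not falling by more than 50%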;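 also: 0% = DMSO wells and 100% = triacsin C control wells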
ABHD5-PLIN5 inh = ABHD5-PLIN5 protein interaction inhibition; inhibition, % at 4 µM; AID 602281; Split G. princeps luciferase complementation, luminescence, 4 h; Q00G26+Q8WTS1; 0.78% of 360,000 active;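 active = inhibition above the mean inhibition across every tested compound plus 3 SD, cut at about 22% in these data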;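 also: 0% = DMSO only wells and the 100% control is not disclosed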
Rad51 HR inh = Rad51 (human) homologous recombination inhibition; 0.085% of 200,000 active; Q06609; inhibition, % at 10 µM; hRad51 DNA strand exchange, fluorescence dequenching;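 active = inhibition above 40% at the single screening dose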;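 also: 0% = DMSO control wells and 100% = blanks with heterologous ssDNA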
Target sequence (Q06609 whole entry, looked up): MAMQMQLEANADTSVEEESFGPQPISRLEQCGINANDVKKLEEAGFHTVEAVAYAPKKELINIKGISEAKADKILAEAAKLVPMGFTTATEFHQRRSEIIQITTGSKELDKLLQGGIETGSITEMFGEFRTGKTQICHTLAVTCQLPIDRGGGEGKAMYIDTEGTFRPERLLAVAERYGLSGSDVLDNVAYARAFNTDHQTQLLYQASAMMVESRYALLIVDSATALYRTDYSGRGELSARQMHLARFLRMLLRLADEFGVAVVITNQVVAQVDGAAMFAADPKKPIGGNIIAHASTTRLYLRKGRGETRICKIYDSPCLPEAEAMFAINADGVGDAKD
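Test system: preformed human Rad51 ssDNA filaments; also added: Donor/quencher-labelled 47-bp dsDNA substrate; doses: 10 µM final, single point; times: 37 °C 15-min filament assembly, 30-min compound preincubation, 15-min exchange; detection: FRET fluorescence dequenching, excitation 485 nm, emission 520 nm; read-out basis: Fluorescence-based percent inhibition, control- and blank-normalised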
ABHD5 PLIN5 conf = ABHD5-PLIN5 interaction inhibition, confirmed; shares compounds with ABHD5-PLIN5 inh; biochemical ABHD5-PLIN5 interaction, luminescence; inhibition, % at 4 µM; 67% of 2,200 active; AID 651612; in the data active = inhibition above about 23%;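 also: 0% = DMSO vehicle wells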
HNF4 split-luc = active in HNF4 split-luciferase counter-screen for ABHD5-PLIN5 inhibitors. HNF4 dimerization, luminescence, biochemical. AID 651674. 77% of 2,200 active. inhibition, % at 4 µM. shares compounds with ABHD5-PLIN5 inh;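 active = mean inhibition across replicate wells exceeding the computed hit threshold, cut at about 13% in these data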;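 also: light from luciferase halves that rejoin when HNF4 fusion proteins dimerize; 0% = DMSO only wells and the 100% control is not given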
* hit, by the source's call; . = no result shown. The list is not random: actives were taken first. Their share in the collection is about 1.9%.

SMILES	GAA850 FXN act	Hsp70 act	HIF activator	H9c2 TAG inh	ABHD5-PLIN5 inh	Rad51 HR inh	ABHD5 PLIN5 conf	HNF4 split-luc
CCN(CC)c1ccc(C(=O)NNC(=O)CCNC(=O)c2ccccc2)cc1	0	.	.	12	-12	.	.	.
CCOC(=O)/C(=C\c1ccccc1)C(=O)c1cc(C(C)=O)c(Nc2ccccc2)s1	-2	0	1	.	4	7	.	.
Cc1ccccc1-n1c(=O)cc(N2CCN(C(=O)c3ccco3)CC2)[nH]c1=O	1	0	0	3	25*	-2	4	7
O=S(=O)(N=C1C=CC(=NS(=O)(=O)c2ccccc2)c2ccccc21)c1ccccc1	-3	.	.	-9	33*	.	63*	42*
NC(=O)Cn1c(=O)n(Cc2ccco2)c(=O)c2c3c(sc21)CCCCC3	-1	0	0	.	62*	9	26*	41*
Cc1ccc(Cn2c(=S)[nH]c3ccc(N4CCOCC4)cc3c2=O)o1	4	0	1	-11	31*	0	43*	91*
Cc1nn(-c2ccccc2)c2nc(-c3ccncc3)cc(C(=O)NCc3ccco3)c12	3	0	0	40	24*	-1	21	26*
Cc1ccnc(NC(c2ccccc2)c2ccc3cccnc3c2O)c1 (stereo unspecified)	-3	.	.	31	17	.	.	.
O=C(COC(=O)c1cc(S(=O)(=O)N2CCc3ccccc3C2)ccc1Cl)NCc1ccco1	3	-1	0	-9	28*	-19	45*	59*
CC(=O)NC(c1ccc(Cl)cc1)c1ccc2cccnc2c1O (stereo unspecified)	-9	.	.	84	11	.	.	.
CC(C)C[C@H]1CNC(=S)N1C[C@H]1CCCN1C[C@H](Cc1ccccc1)N1C[C@H](Cc2ccc(O)cc2)N(CCc2ccccc2)C1=S	.	.	.	.	10	.	.	.
O=C(OCC(=O)N1N=C(c2ccc(Cl)cc2)CC1c1ccco1)c1cncc(Br)c1 (stereo unspecified)	4	.	.	5	35*	.	76*	89*
COc1ccc(C(NC(=O)/C=C/c2ccco2)c2ccc(OC)c(OC)c2)cc1OC	1	0	0	.	24*	.	59*	54*
FC(F)(F)c1ccccc1Cc1c(-c2cccc(Br)c2)nc2c3ccccc3ccn12	.	.	.	.	-5	.	.	.
C#CCOCCOCCOCCNc1nc(N2CCN(C(=O)CCCCCCCCCCNC(=O)[C@@H](CCSC)n3cc(CCO)nn3)CC2)nc(N2CCN(C(=O)CCCCCCCCCCNC(=O)[C@@H]([C@H](C)O)n3cc(C)nn3)CC2)n1	-1	.	.	-31	53*	.	8	-17
CC1=CC(C)(C)Nc2ccc(C)cc21	5	0	0	.	-2	7	.	.
COc1ccc(NC(=O)CCOc2ccccc2F)cc1S(=O)(=O)N1CCCCC1	-2	.	.	-25	3	.	.	.
Cc1cc(C)nc(Sc2ccc([N+](=O)[O-])cc2[N+](=O)[O-])n1	3	0	0	1	-2	-13	.	.
Cc1nnc(SC(C)C(=O)Nc2ncc(Cl)cc2Cl)n1Cc1ccccc1 (stereo unspecified)	-1	0	0	.	57*	-4	3	0
CN(C)c1ccc(-c2[nH][nH]c(=O)c2NC(=O)c2ccccn2)cc1	.	.	.	.	60*	.	7	45*
O=C(COC(=O)c1ccc(Br)cc1)NCc1ccccc1	1	0	0	.	0	-1	.	.
CC1(C)CC(O)CC(C)(C)N1CC(O)COCc1ccccc1 (stereo unspecified)	0	.	-1	.	5	.	.	.
COc1ccc([C@H]2CC(=O)C=C(/C=C/Cc3ccccc3)C2)cc1	4	.	.	-12	26*	.	38*	32*
CCCCCNC(=O)C(c1ccc(C#N)cc1)n1c(=O)c(-c2ccco2)nc2ccccc21 (stereo unspecified)	.	.	.	.	75*	.	44*	10
O=C(CN1C(=O)c2ccccc2C1=O)NCC(=O)Nc1ccccc1	0	.	.	1	2	.	.	.
SMILES	GAA850 FXN act	Hsp70 act	HIF activator	H9c2 TAG inh	ABHD5-PLIN5 inh	Rad51 HR inh	ABHD5 PLIN5 conf	HNF4 split-luc
CCCCN1C(=O)/C(=C/C=C2\SCCN2C)SC1=S	9.8*	0	2	-16	30*	.	25*	21*
CCC(C(=O)Nc1cccnc1)n1c(=O)[nH]c2ccccc2c1=O (stereo unspecified)	0	.	0	.	8	.	.	.
C=C(C(=O)c1ccccc1)C(NC(C)(C)C)c1ccccc1 (stereo unspecified)	-14	.	.	49	42*	.	65*	54*
CCN(CC)S(=O)(=O)c1ccc(C)c(NC(=O)Cc2ccc(S(=O)(=O)N3CCOCC3)s2)c1	0	.	-1	1	23*	.	-1	0
CC1=CC(C)(C)Nc2ccc(OC(=O)CN3C(=O)CCC3=O)cc21	4	0	-2	.	80*	-3	96*	33*
O=S(=O)(Nc1ccc(Cl)cc1)c1ccc(N2CCOCC2)c(NC(=S)NCCN2CCOCC2)c1	-1	0	-3	-5	31*	-2	-5	48*
CCOC(=O)C(C)Oc1ncnc2cccc(F)c12 (stereo unspecified)	0	0	0	-22	-8	15	.	.
CN(Cc1ccccc1)C(=O)c1cccc(NC(=O)Cc2ccc(NC(=O)C3CCN(C(=O)C4CC4)CC3)cc2)c1	0	.	.	-3	15	.	.	.
O=C(NCc1ccccc1)C(C1CC1)n1c(=O)c(-c2ccco2)nc2ccccc21 (stereo unspecified)	.	.	.	.	38*	.	37*	13*
CCOC(=O)CSc1nnc(NCC(=O)OC(C)C)c(=O)[nH]1	0	0	0	0	27*	-6	48*	98*
